Results from ChEMBL document CHEMBL1909525, “Synthesis and anticonvulsant activity of novel 2,6-diketopiperazine derivatives. Part 1: perhydropyrrole[1,2-a]pyrazines” (Eur J Med Chem, 2011).
Calls of active or inactive are those of the source. No cut-off for these calls is given here.

Experiments:
Rattus norvegicus [1] = species: Rattus norvegicus; experiment: Inhibition of voltage-gated sodium channel in Wistar rat cerebral prefrontal coronal slices assessed as decrease of […] current-induced current amplitude at 10 uM after 5 mins by whole cell voltage clamp method (reference value: 4.2%); set-up: scale not given: the % may be the effect or the level left
Rattus norvegicus [2] = experiment: Anticonvulsant activity in albino Sprague-Dawley rat assessed as protection against pilocarpine-induced status epilepticus at 65 mg/kg, ip measured after time from first stage 3 seizures; type: functional, organism-based; set-up: dose 65 mg/kg
In short: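 Male albino Sprague-Dawley rats, 150–180 g. Compound given i.p., then a challenge dose of pilocarpine at 0 min or at 30 min. Outcome scored as protection or no protection from seizures (protected/tested), with body weight change recorded.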

Mus musculus [3] = experiment: Anticonvulsant activity in albino Carworth Farms No.1 mouse assessed as protection against maximal electroshock-induced seizure at 100 mg/kg, ip after 4 hrs; type: functional, organism-based; set-up: dose 100 mg/kg
In short: (§1)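 Mouse MES test with compound given i.p. (30, 100 or 300 mg/kg) in 0.5% methylcellulose; tested at 0.5 and 4 h. Corneal stimulus of 50 mA at 60 Hz for 0.2 s, electrodes primed with 0.5% butacaine in 0.9% NaCl. Protection is abolition of hindlimb tonic extension; scored as protected/tested.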

Mus musculus [4] = experiment: Neurotoxicity in albino Carworth Farms No.1 mouse assessed as motor impairment at 300 mg/kg, ip after 4 hrs by rotarod test; type: toxicity, organism-based; set-up: dose 300 mg/kg, route intraperitoneal; settings: in vivo
In short: (§2)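 Rotorod neurotoxicity in mice at 6 r.p.m. Compound given i.p. (30, 100, 300 mg/kg) in 0.5% methylcellulose; tested at 30 min and 4 h. Impairment is inability to keep equilibrium on the rod for a given time; scored as impaired/tested.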

Rattus norvegicus [5] = experiment: Anticonvulsant activity in po dosed albino Sprague-Dawley rat assessed as protection against maximal electroshock-induced seizure after 0.25 hrs; type: functional
In short: (§3)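 Rats dosed orally, compound in 0.5% methylcellulose. MES at 150 mA, 60 Hz, 0.2 s; scMET with pentylenetetrazole 70 mg/kg s.c. plus 30 min observation; rotorod for toxicity.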

Mus musculus [6] = experiment: Anticonvulsant activity in albino Carworth Farms No.1 mouse assessed as protection against electric-current for 3 secs-induced seizure at 75 mg/kg, ip after 1 hr by 6Hz minimal clonic seizure test; type: functional, organism-based; set-up: dose 75 mg/kg
In short: (§4)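 6 Hz psychomotor seizure test in mice. Compound given i.p. as a suspension in 0.5% methylcellulose. Corneal stimulation at 32 mA, 0.2-ms monopolar rectangular pulses at 6 Hz for 3 s, from a constant-current device. Tests run 0.25–4 h after dosing. A mouse counted as protected if it resumed normal exploratory behaviour within 10 s; scored as protected/tested.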

[7] = Neurotoxicity in po dosed albino Sprague-Dawley rat assessed as motor impairment after 0.25 hrs by rotarod test; type: toxicity, organism-based; settings: in vivo; in short: as §3
Mus musculus [8] = experiment: Anticonvulsant activity in albino Carworth Farms No.1 mouse assessed as protection against maximal electroshock-induced seizure at 300 mg/kg, ip after 0.5 hrs; type: functional, organism-based; set-up: dose 300 mg/kg; in short: as §1
Mus musculus [9] = experiment: Anticonvulsant activity in ip dosed albino Carworth Farms No.1 mouse assessed as protection against subcutaneous metrazol-induced seizure after 0.25 hrs; type: functional; settings: albino Carworth Farms No.1, 0.25 h
In short: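 Mouse quantification at the time of peak effect, compound given i.p. in 0.5% methylcellulose. Groups of at least eight mice received varied doses until at least two points fell between 100 and 0% response. ED50 (MES, scMET) and TD50 (rotorod) with 95% CI by probit analysis (Finney). PI = TD50/ED50 MES.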

Mus musculus [10] = experiment: Anticonvulsant activity in albino Carworth Farms No.1 mouse assessed as protection against electric-current for 3 secs-induced seizure at 75 mg/kg, ip after 4 hrs by 6Hz minimal clonic seizure test; type: functional, organism-based; set-up: dose 75 mg/kg; in short: as §4
Rattus norvegicus [11] = species: Rattus norvegicus; experiment: Inhibition of voltage-gated sodium channel in Wistar rat cerebral prefrontal coronal slices assessed as decrease of 0.1 Hz current-induced current amplitude at 10 to 100 uM after 5 mins by whole cell voltage clamp method
In short: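 Whole-cell voltage clamp on mechanically dispersed mPFC cells from coronal prefrontal slices of 3-week-old male Wistar rats. Bath: TEA-OH 90, NaCl 30, HEPES 10, MgCl2 2, CaCl2 2, glucose 15 mM, pH 7.4. Na+ currents evoked at 0.1 Hz by a step to -20 mV (30 ms) after a -100 mV prepulse (1000 ms). Amplitude compared before and after 5 min compound application; n = 3.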

Mus musculus [12] = experiment: Anticonvulsant activity in albino Carworth Farms No.1 mouse assessed as protection against electric-current for 3 secs-induced seizure at 75 mg/kg, ip after 0.5 hrs by 6Hz minimal clonic seizure test; type: functional, organism-based; set-up: dose 75 mg/kg; in short: as §4
Rattus norvegicus [13] = experiment: Toxicity in albino Sprague-Dawley rat pilocarpine-induced status epilepticus model assessed as change in body weight in protected rat at 65 mg/kg, ip measured after 24 hrs of time from first stage 3 seizures; type: organism-based; set-up: dose 65 mg/kg, route intraperitoneal; settings: in vivo
In short: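 Male albino Sprague-Dawley rats (150–180 g) received compound i.p., then a pilocarpine challenge immediately (0 min) or 30 min after treatment. The outcome was protection or no protection from seizures, scored as number protected/number tested. Average body weight change (g) ± S.E.M. was reported separately for protected and non-protected rats.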

Mus musculus [14] = experiment: Anticonvulsant activity in ip dosed albino Carworth Farms No.1 mouse assessed as time needs to show peak effect for protection against maximal electroshock-induced seizure; type: functional
Mus musculus [15] = experiment: Anticonvulsant activity in albino Carworth Farms No.1 mouse assessed as protection against subcutaneous metrazol-induced seizure at 30 mg/kg, ip after 4 hrs; type: functional, organism-based; set-up: dose 30 mg/kg
In short: (§5)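 Mouse scMET test. Compound given i.p. (30, 100 or 300 mg/kg) in 0.5% methylcellulose. Pentylenetetrazole 85 mg/kg (CD97) given s.c. at 0.5 or 4 h, then mice observed for 30 min. Protection is absence of clonic spasms; scored as protected/tested.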

Mus musculus [16] = experiment: Neurotoxicity in albino Carworth Farms No.1 mouse assessed as motor impairment at 30 mg/kg, ip after 4 hrs by rotarod test; type: toxicity, organism-based; set-up: dose 30 mg/kg, route intraperitoneal; settings: in vivo; in short: as §2
Mus musculus [17] = experiment: Anticonvulsant activity in albino Carworth Farms No.1 mouse assessed as protection against electric-current for 3 secs-induced seizure at 100 mg/kg, ip after 0.5 hrs by 6Hz minimal clonic seizure test; type: functional; in short: as §4
Mus musculus [18] = experiment: Anticonvulsant activity in albino Carworth Farms No.1 mouse assessed as protection against subcutaneous metrazol-induced seizure at 100 mg/kg, ip after 0.5 hrs; type: functional, organism-based; set-up: dose 100 mg/kg; in short: as §5
[19] = Neurotoxicity in ip dosed albino Carworth Farms No.1 mouse assessed as motor impairment after 0.25 hrs by rotarod test; type: toxicity, organism-based; settings: Carworth Farms No.1 (albino), in vivo
In short: (§6)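 Mouse quantification at the time of peak effect, compound given i.p. in 0.5% methylcellulose. Groups of at least eight mice received varied doses until at least two points fell between 100 and 0% response. PI = TD50/ED50 MES.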

Mus musculus [20] = experiment: Anticonvulsant activity in albino Carworth Farms No.1 mouse assessed as protection against electric-current for 3 secs-induced seizure at 100 mg/kg, ip after 4 hrs by 6Hz minimal clonic seizure test; type: functional, organism-based; set-up: dose 100 mg/kg; in short: as §4
Rattus norvegicus [21] = species: Rattus norvegicus; experiment: Inhibition of voltage-gated sodium channel in Wistar rat cerebral prefrontal coronal slices assessed as decrease of […] current-induced current amplitude at 100 uM after 5 mins by whole cell voltage clamp method (reference value: 8 +/- 2.3%); set-up: scale not given: the % may be the effect or the level left
Mus musculus [22] = species: Mus musculus; experiment: Protective index, ratio of TD50 for albino Carworth Farms No.1 mouse to ED50 for albino Carworth Farms No.1 mouse by maximal electroshock-induced seizure test; type: functional; in short: as §6

SMILES: O=C1NC(=O)[C@@H]2CCCN2[C@H]1c1ccccc1
- Activity (Rattus norvegicus [1]): 5.3%
- Activity (Rattus norvegicus [2]): Active
- Activity (Mus musculus [3]): inactive
- Activity (Mus musculus [4]): Non-toxic
- ED50 (Rattus norvegicus [5]): 39.7 mg/kg
- Activity (Mus musculus [6]): inactive
- TD50 at 0.25 h [7]: > 500 mg/kg
- Activity (Mus musculus [8]): inactive
- ED50 (Mus musculus [9]): 87.9 mg/kg
- Activity (Mus musculus [10]): inactive
- inhibition (Rattus norvegicus [11]): inactive
- Activity (Mus musculus [12]): Active
- Activity (Rattus norvegicus [13]): 4.4 g
- Time (Mus musculus [14]): 0.25 h
- Activity (Mus musculus [15]): inactive
- Activity (Mus musculus [16]): Non-toxic
- Activity (Mus musculus [17]): inactive
- Activity (Mus musculus [18]): inactive
- TD50 at 0.25 h [19]: 122 mg/kg
- Activity (Mus musculus [20]): inactive
- Activity (Rattus norvegicus [21]): 14.1%
- Ratio TD50/ED50 (Mus musculus [22]): 1.7
